# Where “and” joins values, the source holds several entries; their conditions need not be identical. Equal values may be shown once. Calls of active or inactive are those of the source.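 The calls were made as follows: active = GFP response vs DMSO above 150% with enough events counted; inconclusive = fewer than 70 events counted for a yeast strain; inactive = the rest.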
# Test: yeast TOR reporter LAP4-GFP retest – cell-based, third cherry pick, flow cytometry, confirmation (AID 504338);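 also: ratio to plate DMSO wells so 100% equals DMSO level rather than 0%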
# Conditions: S. cerevisiae LAP4-GFP strain, 3 h, at 10 µM, active compounds read high
# Method in brief: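 System: Saccharomyces cerevisiae strain expressing LAP4-GFP fusion protein. Quantity: cells at 0.2 OD600. Medium: synthetic complete medium. Read-out basis: median GFP fluorescence as percent of plate DMSO-well average. Signal: high-throughput flow cytometry of GFP, single-cell scatter gate. Schedule: 3 h treatment, 30 °C. Dosing: single compound dose, 10 µM final.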
row,SMILES,GFP response vs DMSO
1,O=C(Nc1ccccc1Cl)ON=C1c2ccccc2-c2ccccc21,108% (inactive)
2,CC(C)Nc1ncnc2ccc(Br)cc12,106% (inactive)
3,O=C(Nc1ccc(-c2nc3ccccc3o2)cc1)c1cccnc1,117% (inactive)
4,CCCOCc1ccc(O)c2ncccc12,104% (inactive)
5,O=C(O)c1ccc(C=NNC(=O)c2cccc3ccccc23)cc1,104% (inactive)
6,O=C(N/N=C/c1ccccc1F)c1cccc2ccccc12,104% (inactive)
7,Cn1c(=O)c2c(n3cnnc13)-c1ccccc1CC21CCCC1,101% (inactive)
8,Cc1cn2c(N)c(C=C3C=C(Cl)C(=O)C(Cl)=C3)c(=O)nc2s1,108% (inactive)
9,COc1ccccc1Nc1nc(NCC(C)C)nc(N)c1[N+](=O)[O-],104% (inactive)
10,Nc1c(O)ccc2c1C(=O)c1ccccc1C2=O,101% (inactive)
11,CC(=O)Nc1ccc(-c2nc3ccccc3o2)cc1,108% (inactive)
12,OCc1ccnc2c(O)cccc12,101% (inactive)
13,Nc1c(C(=O)O)ccc2c1C(=O)c1ccccc1C2=O,115% (inactive)
14,Cc1nc2c(O)cccc2cc1CO,101% (inactive)
15,CC1=CN2C(=N)/C(=C/c3ccco3)C(=O)N=C2S1,101% (inactive)
16,COc1ccccc1-c1cc(C(F)(F)F)nc(S(=O)(=O)CCCC(=O)O)n1,112% (inactive)
17,CC1=NNC(=O)/C1=C\c1cn(-c2ccccc2)nc1-c1ccc(F)cc1,179% (active)
18,COc1cccc2c(=O)c(C(=O)O)c[nH]c12,110% (inactive)
19,Nc1cccc2c1C(=O)c1ccc(Cl)cc1C2=O,100% (inactive)
20,C[n+]1cccc2cccc([O-])c21,107% (inactive)

row,SMILES,GFP response vs DMSO
1,Oc1ccc(F)c2cccnc12,106% (inactive)
2,CNc1cccc2c1C(=O)c1ccccc1C2=O,107% (inactive)
3,COCCCNc1nc(N)c([N+](=O)[O-])c(Nc2ccccc2OC)n1,106% (inactive)
4,COc1ccccc1Nc1nc(NCCO)nc(N)c1[N+](=O)[O-],104% (inactive)
5,CCCC(=O)Nn1cnc2c(c1=O)C1(CCCC1)Cc1ccccc1-2,103% (inactive)
6,Brc1ccc2ncnc(NCc3ccccc3)c2c1,107% (inactive)
7,C/C(=N\NC(=O)c1cccc2ccccc12)c1cccnc1,104% (inactive)
8,COc1cccc(N/C=C/C(=O)c2ccc(Cl)cc2)c1,111% (inactive)
9,COc1ccc(-c2cc(C(F)(F)F)nc(S(C)(=O)=O)n2)cc1OC,107% (inactive) and 110% (inactive)
10,COc1ccccc1Nc1nc(NCCC(C)C)nc(N)c1[N+](=O)[O-],100% (inactive)
11,N#Cc1c(N)nc(N)nc1Nc1ccc(Br)cc1,104% (inactive)
12,CS(=O)(=O)c1nc(-c2ccc(F)cc2)cc(C(F)(F)F)n1,144% (inactive)
13,Cc1ccc(C(=O)Nc2nc(-c3ccccn3)cs2)o1,103% (inactive)
14,C/C(=N\NC(=O)c1ccccc1)c1ccccc1F,106% (inactive)
15,C/C(=C\C(=O)c1ccc(C)cc1)Nc1cccc(O)c1,106% (inactive)
16,C/C(=C\C(=O)c1ccccc1)Nc1cccc(O)c1,107% (inactive)
17,Cc1cc(C)c(NC(=O)CC(=O)c2ccccc2)c(Cl)c1,100% (inactive)
18,COC1=C/C(=C/c2c(N)n3cc(C)sc3nc2=O)C=CC1=O,110% (inactive)
19,COCCCNc1nc(N)c([N+](=O)[O-])c(Nc2cc(OC)ccc2OC)n1,103% (inactive)
